Assay outcomes (PubChem BioAssay)
Shown are actives, neighbours in structure and some others; about 4.7% of the full set was active somewhere.
aSyn UTR inh = MLPCN primary screen, SNCA 5' untranslated region. 300,000 compounds, 0.82% hits. inhibition, % (tested at 7.5 µM). alpha-synuclein 5'UTR reporter, inhibitor activity. AID 1813, 2009; in the data active means inhibition above about 60%;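 further: H4 neuroglioblastoma cells stably carrying SNCA 5'UTR luciferase fusion; 0% = DMSO wells and 100% = positive control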
IMP-1 inh = IMP-1 metallo-beta-lactamase inhibitors, primary screen, biochemical, epi-absorbance readout, Pseudomonas aeruginosa enzyme | 290,000 compounds, 0.45% hits | AID 1556, 2009 | metallo-beta-lactamase IMP-1 (Pseudomonas aeruginosa) | inhibition, % at 5.6 µM | purified IMP-1, nitrocefin hydrolysis, epi-absorbance fluorescence;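 active means inhibition above the mean plus 3 SD of all compounds in the same screening run, cut at about 4.5% in these data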;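 further: 0% = IMP-1 with DMSO and 100% = DMSO wells lacking enzyme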
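System: Purified recombinant IMP-1 metallo-beta-lactamase enzyme | Measured by: Fluorescence quenching readout, ex 480/em 530 nm | Replication: Singlicate | Incubation: 15 min preincubation plus 25 min reaction at 25 °C | Evaluation: Percent inhibition from optical density relative to buffer-blank wells | Benchmarks: DMSO with and without IMP-1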
Jurkat NFkB inh = inhibitors of induced NF-kB luciferase reporter, primary screen, TCR NF-kB activation inhibitor project, cell-based, luminescence, uHTS. Jurkat, PMA/ionomycin-induced NF-kB luciferase reporter. inhibition, % at 4 µM. 330,000 compounds, 0.53% hits; in the data active means inhibition above about 50%
VIM-2 inh = VIM-2 metallo-beta-lactamase inhibitors, primary screen, biochemical, epi-absorbance readout, Pseudomonas aeruginosa enzyme. purified VIM-2, nitrocefin hydrolysis, epi-absorbance fluorescence. 290,000 compounds, 0.89% hits. inhibition, % at 5.6 µM;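 active means inhibition above the mean of all tested compounds plus 3 SD, cutoff set per screening run, cut at about 7.5% in these data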;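 further: red hydrolysis product quenches plate fluorescence so inhibitors raise well fluorescence; 0% = enzyme with DMSO and 100% = DMSO without enzyme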
Mdm2 MdmX PPI = inhibitors of human Mdm2-MdmX association, primary screen, cell-based, luminescence, split luciferase, SaOS-2, uHTS; SaOS-2 split-luciferase Mdm2/MdmX complementation; inhibition, % at 8 µM; 330,000 compounds, 3% hits;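 active means inhibition of at least 50% at 8 µM in the primary screen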
Target sequence (O15151 whole entry, looked up): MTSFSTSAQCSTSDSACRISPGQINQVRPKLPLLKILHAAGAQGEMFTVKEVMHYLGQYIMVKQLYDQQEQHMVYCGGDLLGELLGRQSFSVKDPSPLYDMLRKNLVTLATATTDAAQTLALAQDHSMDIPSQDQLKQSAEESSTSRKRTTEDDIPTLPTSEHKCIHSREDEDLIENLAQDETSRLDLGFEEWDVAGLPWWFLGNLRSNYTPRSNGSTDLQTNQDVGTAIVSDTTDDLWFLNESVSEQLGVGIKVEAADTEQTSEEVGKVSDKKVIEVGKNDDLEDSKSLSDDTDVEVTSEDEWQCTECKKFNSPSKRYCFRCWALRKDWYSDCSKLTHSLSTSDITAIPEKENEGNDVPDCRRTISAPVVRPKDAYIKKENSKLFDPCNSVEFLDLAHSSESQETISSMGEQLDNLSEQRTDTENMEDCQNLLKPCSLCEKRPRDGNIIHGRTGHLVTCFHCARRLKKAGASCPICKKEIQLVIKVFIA
Target sequence (Q00987 whole entry, looked up): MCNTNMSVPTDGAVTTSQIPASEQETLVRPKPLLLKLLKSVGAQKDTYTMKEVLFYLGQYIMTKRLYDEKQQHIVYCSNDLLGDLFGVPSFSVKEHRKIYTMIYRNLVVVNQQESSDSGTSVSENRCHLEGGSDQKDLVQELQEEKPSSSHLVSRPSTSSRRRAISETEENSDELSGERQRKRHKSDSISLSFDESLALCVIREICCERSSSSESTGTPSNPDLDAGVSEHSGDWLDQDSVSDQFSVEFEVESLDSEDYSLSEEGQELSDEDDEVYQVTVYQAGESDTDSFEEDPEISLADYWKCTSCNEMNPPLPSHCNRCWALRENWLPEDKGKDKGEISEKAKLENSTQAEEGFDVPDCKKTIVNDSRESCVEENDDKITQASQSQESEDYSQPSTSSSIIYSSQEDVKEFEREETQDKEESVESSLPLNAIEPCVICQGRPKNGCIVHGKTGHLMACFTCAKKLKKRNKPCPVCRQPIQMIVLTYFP
697 NFkB inh = inhibitors of PMA/ionomycin-induced NF-kB reporter, 697 cells, primary screen, B-cell NF-kB inhibitor project, cell-based, luminescence, uHTS. 697 B-cell NF-kB luciferase reporter, 16 h. inhibition, % at 4 µM. 330,000 compounds, 0.33% hits; in the data active means inhibition above about 35%
Starred values were filed as active, the others as inactive; · = no result shown.

SMILES	aSyn UTR inh	IMP-1 inh	Jurkat NFkB inh	VIM-2 inh	Mdm2 MdmX PPI	697 NFkB inh
O=C(Oc1cccc(OC(=O)c2ccco2)c1)c1ccco1	1	-4	-7	-4	10	7
CN(C)/C=N/C1=C(C#N)C(c2ccc(Br)cc2)c2ccc3ccccc3c2O1 (stereo unspecified)	-32	6.1*	-26	-2	36	-38
CN(C(=O)COC(=O)c1ccc(NS(=O)(=O)c2cccs2)cc1)C1CCCCC1	-9	-2	-8	-1	-3	2
COc1cc(-c2ccc3c(=O)c4ccccc4sc3c2)cc(OC)c1OC	·	·	-13	·	41	-27
CCCc1nnc(NC(=O)c2nc(S(=O)(=O)Cc3ccc(C)cc3)ncc2Cl)s1	-9	-4	11	-7	35	11
C=CCCO[C@@H]1O[C@@H](C)[C@H](O)C[C@H]1O	·	·	-7	·	9	5
Cc1cc(C)c(O)c(-c2cc(C(=O)Nc3cccnc3)[nH]n2)c1	-108	-4	-8	-3	-9	14
COCC(C)n1c(SCC(=O)NC(=O)Cc2ccccc2)nc2ccccc2c1=O (stereo unspecified)	·	·	2	·	-6	12
Cc1ccc(Nc2cc(C)nn2-c2nc(C)cc(C)n2)cc1	30	-7	-12	7.8*	32	-1
O=C(O)c1ccc(Nc2ncnc3scc(-c4ccccc4)c23)cc1	24	-1	12	1	14	28
Cc1cc(C)n(CC(=O)NNC(=O)c2ccc(OC(F)(F)F)cc2)n1	·	·	5	·	22	12
N#Cc1c2c(c(NCc3cccnc3)n3c1nc1ccccc13)CCC2	3	-5	-2	12*	10	11
Cc1c(/C(O)=C2/C(=O)C(=O)N(CCN3CCOCC3)C2c2cccs2)cnn1-c1ccccc1 (stereo unspecified)	-155	6.1*	-71	0	25	-101
CC(CS(=O)(=O)c1ccc2c(c1)NC(=O)CS2)C(=O)NCc1ccccc1Cl (stereo unspecified)	1	9.2*	-28	-3	14	-4
O=C(Nc1ccc(F)cc1F)N1CCCN(c2ccc([N+](=O)[O-])cn2)CC1	10	-2	6	-3	2	-7
CSc1scc2c1-c1nc(SCC(=O)C(C)(C)C)ncc1CC2	-3	9.8*	-12	2	25	0
Cc1cc(C)c2c(c1)[C@@H]1C=CC[C@@H]1[C@H](c1ccc(S(=O)(=O)N3CCOCC3)cc1)N2	·	8.1*	·	-1	·	·
CCN1CCN(C(=O)c2cc3c(-c4ccc(Cl)cc4)nn(C)c3s2)CC1	-68	0	-10	11*	31	16
CCOC(=O)c1sc(-c2ccc(C(F)(F)F)cc2)nc1O	-1	4.9*	14	-1	-1	8
CCn1c(O)c(/C=C2\C=NN=C2c2ccccc2)sc1=S	67*	-4	20	-6	49	3
COC(=O)c1[nH]c2ccc(C)cc2c1NC(=O)CCN1CCN(C2CCCCC2)CC1	13	-1	-5	-3	22	-35
Cc1cc(OC(C)C(=O)NCc2ccncc2)c2c(C)c(C)c(=O)oc2c1 (stereo unspecified)	-9	-1	9	9.3*	31	12
CCOC(=O)c1sc(NC(=O)/C=C/c2ccccc2)nc1C	-95	-2	2	0	-11	4
Cc1cc(C)c2cc(C#N)c(SCC(=O)NCC3CCCO3)nc2c1 (stereo unspecified)	13	-1	-11	-2	-12	7
COCC(=O)Nc1ccc2c(c1)OCC(=O)N2Cc1ccc(C)cc1	-21	-2	-2	-2	12	-5
Cc1nc(CCNC(=O)CC2C(=O)NCCN2Cc2ccccc2)sc1C (stereo unspecified)	0	5.0*	-2	-1	8	-6
COc1cc(CNc2ccc(N3CCCC3)cc2)cc(Cl)c1OC	-15	-1	4	1	41	-13
COc1ccc(C(=O)O/N=C(\N)c2ccncc2)cc1OC	-37	-2	-14	-5	25	-7
COc1cc(O)c2c(=O)c(-c3ccc(O[C@@H]4O[C@H](CO)[C@@H](O)[C@H](O)[C@H]4O)cc3)coc2c1	-155	-2	-91	1	-73	-191
